pIC50: −log10 of the molar value. The source made the active and inactive calls. The calls are words filed in the database; no cut-off is given here.
Columns and labels:
[1] = (§1) Antiviral activity against Hepatitis B virus subtype adw2 infected in human HuH7 cells assessed as inhibition of viral DNA replication by RT-PCR method; format: functional, cell-based; conditions: Huh-7
[2] = Cytotoxicity against human HepG2.2.15 cells assessed as reduction in cell viability after 3 days by MTS assay; conditions: read-out: TC50
[3] = Antiviral activity against Hepatitis B virus in human HepG2.2.15 cells assessed as inhibition of HBsAg secretion by EIA
[4] = Antiviral activity against Hepatitis B virus subtype adw2 infected in human HepG2.2.15 cells assessed as inhibition of HBeAg secretion by EIA
[5] = Selectivity index, ratio of TC50 for human HepG2.2.15 cells to IC50 for Hepatitis B virus subtype adw2 infected in human HuH7 cells assessed as inhibition of HBsAg secretion
[6] = Selectivity index, ratio of TC50 for human HepG2.2.15 cells to IC50 for Hepatitis B virus subtype adw2 infected in human HepG2.2.15 cells assessed as inhibition of HBeAg secretion
[7] = Selectivity index, ratio of TC50 for human HepG2.2.15 cells to IC50 for Hepatitis B virus subtype adw2 infected in human HuH7 cells assessed as inhibition of viral DNA replication
[8] = tested on: Hepatitis B virus subtype adw2; assay: Antiviral activity against Hepatitis B virus subtype adw2 infected in human HepG2.2.15 cells assessed as inhibition of HBsAg secretion by EIA
[9] = tested on: Hepatitis B virus subtype adw2; assay: Antiviral activity against Hepatitis B virus subtype adw2 infected in human HepG2.2.15 cells assessed as inhibition of HBeAg secretion by EIA
[10] = Antiviral activity against Hepatitis B virus subtype adw2 infected in human HuH7 cells assessed as inhibition of HBsAg secretion by EIA; format: functional, cell-based; conditions: Huh-7
[11] = Antiviral activity against Hepatitis B virus subtype adw2 in human HepG2.2.15 cells assessed as inhibition of viral DNA replication by RT-PCR method
[12] = tested on: Hepatitis B virus subtype adw2; assay: as §1; format: functional, cell-based
[13] = Antiviral activity against Hepatitis B virus in human HepG2.2.15 cells assessed as inhibition of viral DNA replication by RT-PCR method
[14] = tested on: Hepatitis B virus subtype adw2; assay: Antiviral activity against Hepatitis B virus subtype adw2 infected in human HuH7 cells assessed as inhibition of viral DNA replication at 10 uM after 2 days by RT-PCR method; format: functional, cell-based
Procedure, shortened: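 Huh7 cells transfected with pHBV1.2, a plasmid carrying 1.2-fold of the HBV adw2 genome, for 2 days, then treated for another 2 days. Secreted viral particles were isolated from the culture medium and extracellular HBV DNA quantified by real-time PCR against untreated or vehicle controls; n = 3.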

[15] = Antiviral activity against Hepatitis B virus subtype adw2 infected in human HuH7 cells assessed as reduction in HBcAg level at 5 ug/ml after 2 days by immunoblot method relative to control; format: functional
Procedure, shortened: (§2)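 Huh7 cells were transfected with pHBV1.2 (1.2-fold HBV adw2 genome) for 2 days, then exposed to 2.5, 5 or 10 μg/mL for another 2 days. Whole-cell protein was extracted with protease inhibitors. SHBs, HBcAg and HBx were detected by immunoblot, with α-tubulin for comparison.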

[16] = Antiviral activity against Hepatitis B virus subtype adw2 infected in human HuH7 cells assessed as reduction in HBx level at 5 ug/ml after 2 days by immunoblot method relative to control; format: functional; procedure, shortened: as §2

For `C=C1C[C@@]23CC[C@H]4[C@@](C)(CCC[C@@]4(C)N=C=O)[C@@H]2CC[C@]1(O)C3`, the pIC50 [1] was 4.52, the CC50 at 72 h [2] was 337 µM and the pIC50 [3] was 4.72. For the same molecule, the pIC50 [4] was 4.55, the selectivity ratio [5] was 17.6 and the selectivity ratio [6] was 11.8. It also gave a selectivity ratio [7] of 11.2.

In the case of `C=C1C[C@@]23CC[C@H]4[C@@](C)(CCC[C@@]4(C)NC(=O)CCC)[C@@H]2CC[C@]1(O)C3`, the inhibition [8] was “Active” and the inhibition [9] was “Active”.

Work on `C=C1C[C@@]23CC[C@H]4[C@@](C)(CCC[C@@]4(C)NC(=O)Nc4ccc(Cl)cc4)[C@@H]2CC[C@]1(O)C3` yielded a pIC50 [10] of 5.10, a pIC50 [4] of 5.30 and a pIC50 [11] of 5.35. The selectivity ratio [7] was 6.6.

With `C=C1C[C@@]23CC[C@H]4[C@@](C)(CCC[C@@]4(C)NC(C)=O)[C@@H]2CC[C@]1(O)C3` the inhibition [12] was “Active”, the inhibition [8] was “Active” and the inhibition [9] was “Active”.

In the case of `C=C1C[C@@]23CC[C@H]4[C@@](C)(CCC[C@@]4(C)NC(=O)CCCCC)[C@@H]2CC[C@]1(O)C3`, the inhibition [12] was “Active”, the inhibition [8] was “Active” and the inhibition [9] was “Active”.

`C=C1C[C@@]23CC[C@H]4[C@@](C)(CCC[C@@]4(C)NC(=O)Nc4ccccc4)[C@@H]2CC[C@]1(O)C3` gave a pIC50 [10] of 4.47.

Work on `C=C1C[C@@]23CC[C@H]4[C@@](C)(CCC[C@@]4(C)NC(=O)c4ccc(OCC)cc4)[C@@H]2CC[C@]1(O)C3` yielded a pIC50 [10] of 5.57, a CC50 at 72 h [2] of 56.3 µM and a pIC50 [13] of 5.40. For the same molecule, the pIC50 [4] was 5.47, the selectivity ratio [5] was 20.9 and the selectivity ratio [6] was 16.6. The selectivity ratio [7] was 14.1.

For `COc1ccc(C[C@H]2NC[C@H](O)[C@H]2OC(C)=O)cc1`, the inhibition [14] was “inactive”.

For `Nc1ccn([C@@H]2CS[C@H](CO)O2)c(=O)n1` [LAMIVUDINE], the “fold change (FC)” value [15] was 0.21, the “fold change (FC)” value [16] was 0.17 and the CC50 at 72 h [2] was 2360 µM. For the same molecule, the pIC50 [13] was 3.97 and the selectivity ratio [7] was 22.

Molecule `C=C1C[C@@]23CC[C@H]4[C@@](C)(CCC[C@@]4(C)N)[C@@H]2CC[C@]1(O)C3` has a CC50 at 72 h [2] of 169 µM, a pIC50 [3] of 4.51 and a pIC50 [13] of 4.45. The pIC50 [4] was 4.51, the selectivity ratio [5] was 5.5 and the selectivity ratio [6] was 5.4. It also gave a selectivity ratio [7] of 4.7.

In the case of `C=C1C[C@@]23CC[C@H]4[C@@](C)(CCC[C@@]4(C)NC(=O)c4ccccc4)[C@@H]2CC[C@]1(O)C3`, the inhibition [12] was “Active”, the inhibition [8] was “Active” and the inhibition [9] was “Active”.

`O=c1[nH]cc(F)c(=O)[nH]1` [FLUOROURACIL] gave a CC50 at 72 h [2] of 228 µM.

`C=C1C[C@@]23CC[C@H]4[C@@](C)(CCC[C@@]4(C)NC(=O)Nc4ccc(C)cc4)[C@@H]2CC[C@]1(O)C3` gave a pIC50 [3] of 4.22.

In the case of `C=C1C[C@@]23CC[C@H]4[C@@](C)(CCC[C@@]4(C)NC(=O)CC)[C@@H]2CC[C@]1(O)C3`, the inhibition [8] was “Active” and the inhibition [9] was “Active”.

For `C=C1C[C@@]23CC[C@H]4[C@@](C)(CCC[C@@]4(C)NC(=O)c4ccc(OC)cc4)[C@@H]2CC[C@]1(O)C3`, the inhibition [12] was “Active”, the inhibition [8] was “Active” and the inhibition [9] was “Active”.

For `C=C1C[C@@]23CC[C@H]4[C@@](C)(CCC[C@@]4(C)NC(=O)Nc4ccc(F)cc4)[C@@H]2CC[C@]1(O)C3`, the inhibition [8] was “Active” and the inhibition [9] was “Active”.

With `C=C1C[C@@]23CC[C@H]4[C@@](C)(CCC[C@@]4(C)NC(=O)Nc4ccc(OC)cc4)[C@@H]2CC[C@]1(O)C3` the pIC50 [3] was 4.85 to 4.93, the pIC50 [4] was 4.87 to 5.11 and the pIC50 [11] was 4.83.

`C=C1C[C@@]23CC[C@H]4[C@@](C)(CCC[C@@]4(C)C(=O)O)[C@@H]2CC[C@]1(O)C3` [STEVIOL] gave a pIC50 [10] of 4.68, a pIC50 [1] of 4.70 and a CC50 at 72 h [2] of 474 µM. For the same molecule, the pIC50 [4] was 4.78, the selectivity ratio [5] was 22.8 and the selectivity ratio [6] was 28.6. For the same molecule, the selectivity ratio [7] was 23.8.

`C=C1C[C@@]23CC[C@H]4[C@@](C)(CCC[C@@]4(C)NC(=O)c4ccc(C#N)cc4)[C@@H]2CC[C@]1(O)C3` gave a pIC50 [10] of 5.08, a CC50 at 72 h [2] of 125 µM and a pIC50 [13] of 5.05. The pIC50 [4] was 4.87, the selectivity ratio [5] was 15.1 and the selectivity ratio [6] was 9.2. The selectivity ratio [7] was 13.9.

For `C=C1C[C@@]23CC[C@H]4[C@@](C)(CCC[C@@]4(C)NC(=O)c4ccc(C)cc4)[C@@H]2CC[C@]1(O)C3`, the inhibition [12] was “Active”, the inhibition [8] was “Active” and the inhibition [9] was “Active”.

For `C=C1C[C@@]23CC[C@H]4[C@@](C)(CCC[C@@]4(C)NC(=O)c4ccc(Br)cc4)[C@@H]2CC[C@]1(O)C3`, the inhibition [12] was “Active”, the inhibition [8] was “Active” and the inhibition [9] was “Active”.

In the case of `C=C1C[C@@]23CC[C@H]4[C@@](C)(CCC[C@@]4(C)NC(=O)c4ccc(F)cc4)[C@@H]2CC[C@]1(O)C3`, the inhibition [12] was “Active”, the inhibition [8] was “Active” and the inhibition [9] was “Active”.

For `C=C1C[C@@]23CC[C@H]4[C@@](C)(CCC[C@@]4(C)NC(=O)c4ccc(Cl)cc4)[C@@H]2CC[C@]1(O)C3`, the inhibition [12] was “Active”, the inhibition [8] was “Active” and the inhibition [9] was “Active”.

With `C=C1C[C@@]23CC[C@H]4[C@@](C)(CCC[C@@]4(C)NC(=O)Nc4cc(OC)c(OC)c(OC)c4)[C@@H]2CC[C@]1(O)C3` the pIC50 [3] was 4.85 to 4.93, the pIC50 [4] was 4.87 to 5.11 and the pIC50 [11] was 5.20.

For `C=C1C[C@@]23CC[C@H]4[C@@](C)(CCC[C@@]4(C)NC(=O)c4ccc(CC)cc4)[C@@H]2CC[C@]1(O)C3`, the inhibition [12] was “Active”, the inhibition [8] was “Active” and the inhibition [9] was “Active”.

In the case of `C=C1C[C@@]23CC[C@H]4[C@@](C)(CCC[C@@]4(C)NC(=O)Nc4ccc(OC)c(OC)c4)[C@@H]2CC[C@]1(O)C3`, the pIC50 [3] was 4.85 to 4.93, the pIC50 [4] was 4.87 to 5.11 and the pIC50 [11] was 4.84.

In the case of `C=C1C[C@@]23CC[C@H]4[C@@](C)(CCC[C@@]4(C)NC(=O)CCCC)[C@@H]2CC[C@]1(O)C3`, the inhibition [12] was “Active”, the inhibition [8] was “Active” and the inhibition [9] was “Active”.

Work on `C=C1C[C@@]23CC[C@H]4[C@@](C)(CCC[C@@]4(C)NC(=O)c4ccc(I)cc4)[C@@H]2CC[C@]1(O)C3` yielded a CC50 at 72 h [2] of 413 µM, a pIC50 [3] of 4.85 and a pIC50 [13] of 4.66. It also gave a pIC50 [4] of 4.62, a selectivity ratio [5] of 29.1 and a selectivity ratio [6] of 17.3. For the same molecule, the selectivity ratio [7] was 18.8.

For `C=C1C[C@@]23CC[C@H]4[C@@](C)(CCC[C@@]4(C)NC(=O)Nc4ccc(Br)cc4)[C@@H]2CC[C@]1(O)C3`, the inhibition [8] was “Active” and the inhibition [9] was “Active”.

In the case of `C=C1C[C@@]23CC[C@H]4[C@@](C)(CCC[C@@]4(C)NC(=O)c4cccs4)[C@@H]2CC[C@]1(O)C3`, the inhibition [12] was “Active”, the inhibition [8] was “Active” and the inhibition [9] was “Active”.

Reference: ChEMBL document CHEMBL3997773, “Synthesis of C-4-Substituted Steviol Derivatives and Their Inhibitory Effects against Hepatitis B Virus” (J Nat Prod, 2016)
